An excerpt weighted towards active compounds, which were near 1.3% of everything screened.
CASP6 VEID inh – human caspase-6 inhibitors, primary screen, biochemical, VEID-R110 fluorescence, single point, set 2 | purified caspase-6, Z-VEID-R110 cleavage fluorescence | inhibition, % at 12.5 µM | actives 0.53% (n = 350,000);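 active means mean inhibition across replicates at least about 35%, with every replicate also reaching that limit, limit read from the data; inconclusive means only one of the two criteria met; inactive means neither criterion met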;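 further: 0% = median of neutral control wells and 100% = no fluorescence left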
RAD54 inh – inhibitors of human RAD54 branch migration, primary screen, biochemical, fluorescence, single point | RAD54 Holliday junction branch migration, FAM/BHQ fluorescence | actives 0.14% (n = 360,000) | inhibition, % at 10.4 µM | DNA repair and recombination protein RAD54-like (Homo sapiens), Q92698;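 active means mean normalized replicate activity at least 40 and at least half of replicates scoring 40 or more; inconclusive means only one of the two criteria met; inactive means mean below 40 and under half of replicates reaching 40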;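 further: 0% = median of neutral control wells and 100% = median of positive control wells; inhibitors cause a drop in the FAM fluorescence signal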
Target sequence (Q92698 whole entry, looked up): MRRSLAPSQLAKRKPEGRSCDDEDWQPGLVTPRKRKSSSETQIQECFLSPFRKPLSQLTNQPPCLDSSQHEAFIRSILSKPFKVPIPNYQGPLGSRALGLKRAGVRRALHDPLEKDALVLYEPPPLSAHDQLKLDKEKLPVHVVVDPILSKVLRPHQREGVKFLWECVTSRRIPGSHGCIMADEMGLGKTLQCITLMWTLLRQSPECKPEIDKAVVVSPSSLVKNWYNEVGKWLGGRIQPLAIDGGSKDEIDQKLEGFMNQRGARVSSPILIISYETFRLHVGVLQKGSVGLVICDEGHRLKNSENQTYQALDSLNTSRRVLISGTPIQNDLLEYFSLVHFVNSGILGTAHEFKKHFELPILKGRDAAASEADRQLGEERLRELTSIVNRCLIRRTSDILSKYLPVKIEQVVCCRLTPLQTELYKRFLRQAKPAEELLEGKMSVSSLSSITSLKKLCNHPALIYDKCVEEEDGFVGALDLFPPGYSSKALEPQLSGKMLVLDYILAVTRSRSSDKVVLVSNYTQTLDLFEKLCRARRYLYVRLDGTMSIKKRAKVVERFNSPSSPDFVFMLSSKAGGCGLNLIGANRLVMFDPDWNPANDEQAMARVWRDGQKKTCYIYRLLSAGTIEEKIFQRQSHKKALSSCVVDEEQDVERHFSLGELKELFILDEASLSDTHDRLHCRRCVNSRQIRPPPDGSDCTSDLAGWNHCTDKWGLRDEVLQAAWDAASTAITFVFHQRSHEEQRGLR
MLL AF4-AF9 inh – inhibitors of AF4 peptide binding to AF9, primary screen, biochemical, AlphaScreen, biotin-AF4 peptide, FLAG-AF9, single point; inhibition, % at 10 µM; actives 0.47% (n = 350,000); AID 651704, 2012;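 active means every replicate reaching a set inhibition limit, whatever the replicate mean, cut at about 25% in these data; inconclusive means mean inhibition reaches that limit but some replicates miss it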;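 further: 0% = plate neutral control median and 100% = total signal loss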
RAD52 anneal inh – RAD52 DNA annealing inhibitors, primary screen, biochemical, FRET, single point, set 2; AID 651710, 2012; inhibition, % at 18.7 µM; actives 0.46% (n = 360,000); DNA repair protein RAD52 homolog (Homo sapiens), P43351; recombinant RAD52 DNA annealing, FRET fluorescence;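 active means every replicate showing at least 50% inhibition; inconclusive means mean inhibition at least 50% but not in every replicate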
S100A4 MyoIIA – inhibitors of S100A4-myosin IIA peptide binding, primary screen, biochemical, fluorescence polarization, TAMRA-MyoIIA peptide; actives 0.14% (n = 360,000); inhibition, % at 10.7 µM;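 active means mean inhibition of at least 70% across replicates, with every replicate also reaching that level; inconclusive means mean inhibition reaches 70% but some replicates fall short; inactive means mean inhibition below 70%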
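Test system: S100A4 monomer protein. Medium: HEPES buffer with Ca2+, pH 7.2. Reagent: fluorescent myosin IIA peptide, 5 nM. Compound dosing: single-point compound testing. Timing: 5 min between mix addition and reading. Benchmarks: DMSO neutral and TFP positive wells.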
XiGFP reactiv – activators of inactive X chromosome reactivation, primary screen, imaging, XiGFP fibroblasts, GFP high-content imaging, set 2; XiGFP mouse fibroblasts, % GFP-positive cells imaging, 3 d; cells co-treated with 5-aza-dC sensitizer; scaled so ellipticine positive control = 100%; activation, % at 7.58 µM; actives 0.055% (n = 360,000);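 active means mean normalized replicate activation at least 10% and every replicate at or above 10%; inconclusive means only one of the two criteria met; inactive means mean below 10% and not all replicates reach 10%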;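 further: 0% = median of on-plate neutral control wells and 100% = ellipticine 6 µM median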
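assay system = SV40-immortalized XiGFP fibroblast cells, line 68-5-11 | buffer or medium = DMEM plus 5-aza-dC sensitizer | doses = single-point pinned compound dosing | times = 3-day compound exposure, then 15 min fixation at room temperature | benchmarks = positive control ellipticine, 6 µM final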
Active calls of the source: *; i = inactive; u = inconclusive; x = not tested or not shown; ! = repeats disagree.

SMILES	CASP6 VEID inh	RAD54 inh	MLL AF4-AF9 inh	RAD52 anneal inh	S100A4 MyoIIA	XiGFP reactiv
N#C/C(=C/c1ccco1)C(N)=S	46*	x	-8	-55	-15	0
COc1ccc2cc(CCNC(=O)C(C)C)c(=O)[nH]c2c1	-1	0	31*	4	-16	0
CCOc1ccc(C2C(C(=O)c3ccc(C)o3)=C(O)C(=O)N2c2cc(C)on2)cc1OC (stereo not given)	3	-9	3	-5	-4	0
CN(C)CC(=O)N[C@H]1CC[C@H](CCn2cc(CN(C)C)nn2)O[C@H]1CO	-2	-15	13	73*	10	0
O=C1[C@H]2[C@@H](c3ccccc3)N[C@]3(CCCN(CC4CCCCC4)C3=O)[C@H]2C(=O)N1Cc1ccccc1	41*	-4	-1	-25	6	0
CC(C)NC(=O)Nc1ccc2c(c1)C(=O)N([C@H](C)CO)C[C@H](C)[C@H](CN(C)C)OCCCC[C@H](C)O2	-5	4	-3	-22	-9	1
CCOC(=O)N1CCC(NC(=O)c2cc3c(-c4ccccc4F)nn(C)c3s2)CC1	-1	10	1	-3	2	0
CCCCN(C)C(=O)CCC(=O)Nc1ccc2nc(N3CCN(C)CC3)cc(C)c2c1	-7	17	-34	-2	1	0
CSCc1cc(C(=O)NC2CC2)c(N)s1	6	x	x	-206	74*	0
CCOC(=O)c1cc2c(=Cc3ccc(N(C)C)cc3)c3ccccc3n2[n+]1C	97*	x	52*	56*	-109	0
O=C(Nc1cc2c3c(c1)C1CCCC1CN3CC1CCCC21)c1ccccc1 (stereo not given)	x	50*	x	x	x	x
O=C(Nc1ccc(F)cc1)N1CCCCN2[C@H](CO)[C@@H](c3ccc(-c4ccccc4F)cc3)[C@H]2C1	0	8	10	53*	8	x
CCOC(=O)C1=C(C)NC(=O)NC1c1ccc(OC(=O)c2ccco2)cc1 (stereo not given)	x	7	x	x	x	x
CCCC#Cc1ccc([C@H]2[C@@H](CO)N(C(C)=O)[C@@H]2CNC(=O)C2CC2)cc1	-1	x	-2	-37	-15	0
CO[C@@H]1CN(C)C(=O)c2ccc(NC(C)=O)cc2OC[C@@H](C)N(C(=O)Cc2cccnc2)C[C@H]1C	-8	0	0	-3	0	0
Cc1ccc(C(=O)OCc2nnc(-c3ccccc3)o2)s1	1	6	-19	-4	-4	0
CCOc1cc(CNCCO)cc(Br)c1OCc1ccccc1Cl	x	8	x	x	x	x
COc1ccc(S(=O)(=O)N2CCCCC2C)cc1 (stereo not given)	-2	3	29*	5	-2	0
CC(=O)N(C)C[C@H]1Oc2c(NS(C)(=O)=O)cccc2C(=O)N(C)C[C@@H]1C	x	x	x	x	x	0
COCC(=O)N1[C@@H](CO)[C@@H](c2ccccc2)C12CN(Cc1cccc(OC)c1)C2	x	x	x	x	x	0
Cc1cccc(S(=O)(=O)N2CCCCN3[C@@H](CO)[C@H](c4ccc(-c5ccccc5)cc4)[C@@H]3C2)c1	1	2	-2	68*	8	x
COc1ccc(N2CCN(Cc3nc4c(c(=O)n(C)c(=O)n4C)n3Cc3cccc(C)c3)CC2)cc1	0	-10	33*	-3	4	0
O=C(NCc1ccccn1)[C@H]1[C@H](CO)[C@H]2Cn3c(cccc3=O)[C@@H]1N2CC1CCCCC1	-1	10	0	51*	9	0
COCC1CC(c2ccccc2)OC(c2ccc(NC(=O)CCCCCCC(=O)O)cc2)O1 (stereo not given)	-1	4	-4	0	-4	x
O=C(Cn1cnc([N+](=O)[O-])n1)c1ccc(O)c(O)c1	43*	-12	-3	-6	-15	0
SMILES	CASP6 VEID inh	RAD54 inh	MLL AF4-AF9 inh	RAD52 anneal inh	S100A4 MyoIIA	XiGFP reactiv
CC(C)[C@H]1CC=CC[C@H](C)Oc2ccccc2C(=O)N(C)[C@@H](C)C(=O)N1 (mixture of isomers)	x	x	x	x	x	0
C(=C\c1ccccc1)/CN1CCN(C(c2ccccc2)c2ccccc2)CC1	-5	11	2	-11	1	0
COc1ccccc1-c1cn(CC[C@H]2CC[C@H](NC(=O)CCN3CCCCC3)[C@@H](CO)O2)nn1	-1	1	0	-10	19	0
CC(C)NC(=O)Nc1ccc2c(c1)C(=O)N([C@@H](C)CO)C[C@H](C)[C@@H](CN(C)S(=O)(=O)c1ccccc1)OCCCC[C@H](C)O2	2	-3	-1	7	-11	0
CN(C)c1ccc(/C=C/c2c([N+](=O)[O-])c(=O)n(C)c(=O)n2C)cc1	1	5	8	-7	-20	0
Fc1ccc(-c2ccc(C3[C@@H]4CN(Cc5cccc(F)c5)C[C@H]3N4)cc2)cc1 (stereo not given in full)	2	x	u	94*!	11	0
O=C(O)/C(=C\c1cccc(F)c1)c1ccc(S(=O)(=O)N2CCCC2)s1	57*	-9	0	-5	-4	0
Cc1ccc(N/C(N)=N/c2nc(CSc3nnc(N)s3)cc(=O)[nH]2)cc1	-4	3	-6	-17	-6	0
O=[N+]([O-])c1ccc(N/N=C/c2sc(N3CCOCC3)nc2-c2ccccc2)c(S(=O)(=O)Nc2ccc(Cl)cc2)c1	-5	x	3	-23	-22	87*

Compound activity deposited in PubChem by Broad Institute.
